# From PubChem BioAssay AID652011 (Sanford-Burnham Center for Chemical Genomics, 2013)
# “And” between values parts separate entries of the source, which are not always exact repeats. Identical values can stand only once.
# Target: Hypoxia-inducible factor 1-alpha (Homo sapiens) (UniProt Q16665)
# Test: HIF reporter inhibition across pancreatic and renal lines – cell-based, luminescence, MIAPaCa-2, 786-0, panel, SAR follow-up (AID 652011)
# Settings: MIAPaCa-2/PANC HIF reporter, luciferase luminescence, desferoxamine, overnight, HIF1a, run 1; at 99 µM (top of the series)
# Procedure, shortened: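 Detection: luminescence, One-Glo; Reagent: desferoxamine; Incubation: overnight seeding and compound exposure, 37 °C, 5% CO2, 10-min detection.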
# Hypoxia-inducible factor 1-alpha (Homo sapiens), sequence (Q16665 whole entry, looked up): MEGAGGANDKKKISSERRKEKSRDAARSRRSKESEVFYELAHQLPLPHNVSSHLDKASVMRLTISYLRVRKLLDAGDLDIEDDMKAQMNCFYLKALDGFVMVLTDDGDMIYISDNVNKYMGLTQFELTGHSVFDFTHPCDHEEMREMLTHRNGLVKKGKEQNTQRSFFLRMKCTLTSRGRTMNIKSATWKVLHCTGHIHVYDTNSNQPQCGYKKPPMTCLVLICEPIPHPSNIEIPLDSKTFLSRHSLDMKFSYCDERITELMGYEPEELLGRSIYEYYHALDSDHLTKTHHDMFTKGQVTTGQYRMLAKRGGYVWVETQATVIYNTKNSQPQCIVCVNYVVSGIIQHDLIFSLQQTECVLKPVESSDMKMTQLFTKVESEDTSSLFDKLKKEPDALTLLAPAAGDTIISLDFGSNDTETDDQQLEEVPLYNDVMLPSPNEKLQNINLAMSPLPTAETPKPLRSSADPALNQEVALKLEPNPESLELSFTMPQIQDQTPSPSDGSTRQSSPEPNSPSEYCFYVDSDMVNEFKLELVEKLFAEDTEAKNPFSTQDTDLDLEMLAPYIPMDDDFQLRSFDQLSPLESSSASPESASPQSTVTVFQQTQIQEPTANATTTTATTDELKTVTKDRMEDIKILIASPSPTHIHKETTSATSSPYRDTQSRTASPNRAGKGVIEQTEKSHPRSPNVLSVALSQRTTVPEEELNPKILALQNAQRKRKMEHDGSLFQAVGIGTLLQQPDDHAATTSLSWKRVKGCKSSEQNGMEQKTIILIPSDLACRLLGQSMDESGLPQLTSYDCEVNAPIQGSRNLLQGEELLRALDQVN
row,SMILES,inhibition
1,CCCCc1ccc(-c2noc(CCC(=O)NC(C)CC)n2)cc1 (stereo unspecified),29.2%
2,CC(C)(C)NC(=O)CCc1nc(-c2ccccc2)no1,-47.1%
3,CCNC(=O)CCc1nc(-c2c(Cl)cccc2Cl)no1,13.2%
4,CCNC(=O)CCc1nc(-c2ccc(OCC)cc2)no1,-79.8%
5,CC(C)c1ccc(-c2noc(CCC(=O)NC3CC3)n2)cc1,-58.4%
6,CC(C)(C)c1ccc(-c2noc(CCC(=O)NCC3CCCO3)n2)cc1 (stereo unspecified),-24.5%
7,COc1cccc(NC(=O)CCc2nc(-c3ccc(C(C)(C)C)cc3)no2)c1,74.5%
8,CC(C)CNC(=O)CCc1nc(-c2ccc(C(C)(C)C)cc2)no1,-21.6%
9,CC(C)(C)c1ccc(-c2noc(CCC(=O)NC3CCCC3)n2)cc1,70.1%
10,O=C(CCc1nc(-c2ccccc2)no1)NC1CC1,-33.5%
11,CC(C)(C)c1ccc(-c2noc(CCC(=O)N3CCCCC3)n2)cc1,102%
12,O=C(O)CCc1nc(-c2ccccc2)no1,4.64%
13,CC(C)(C)c1ccc(-c2noc(CCC(N)=O)n2)cc1,8.32% and -17.9%
14,CCOc1ccccc1NC(=O)CCc1nc(-c2ccc(C(C)(C)C)cc2)no1,54.8%
15,CCOc1ccc(-c2noc(CCC(=O)O)n2)cc1,73.4%
16,CNC(=O)CCc1nc(-c2ccc(F)cc2)no1,-42.8%

row,SMILES,inhibition
1,CC(C)(C)c1ccc(-c2noc(CCC(=O)Nc3cccnc3)n2)cc1,98.9%
2,CC(C)(C)c1ccc(-c2noc(CCC(=O)N3CCOCC3)n2)cc1,-34.2%
3,CCC(C)NC(=O)CCc1nc(-c2ccc(C(C)(C)C)cc2)no1 (stereo unspecified),-78.9%
4,CCCNC(=O)CCc1nc(-c2ccc(C(C)(C)C)cc2)no1,-1.08%
5,CC(C)(C)c1ccc(-c2noc(CCC(=O)Nc3ccccc3)n2)cc1,43%
6,CCN(CC)C(=O)CCc1nc(-c2ccc(C(C)(C)C)cc2)no1,-20.8% and 47.7%
7,CCNC(=O)CCc1nc(-c2cccc(OC)c2)no1,-42.1%
8,CCCCc1ccc(-c2noc(CCC(=O)NC(C)(C)C)n2)cc1,86.1%
9,CCCCc1ccc(-c2noc(CCC(=O)NC)n2)cc1,-40.2%
10,CCNC(=O)CCc1nc(-c2ccc(C(C)(C)C)cc2)no1,-11.3% and -13.8%
11,CCOc1ccc(-c2noc(CCC(=O)NC)n2)cc1,-41.9%
12,CC(C)(C)c1ccc(-c2noc(CCC(=O)O)n2)cc1,94.7%
13,CNC(=O)CCc1nc(-c2ccc(C(C)C)cc2)no1,-38.5%
14,CC(C)(C)c1ccc(-c2noc(CCC(=O)NC3CC3)n2)cc1,-50.8%
15,CCc1ccc(-c2noc(CCC(=O)NC)n2)cc1,-61.6%
